Compound activity from PubChem BioAssay.
This is a sample that favours compounds with a hit; in the whole collection about 3.5% have one here.
TCR-CD3 inh = blocks the human TCR-CD3 interaction; inhibition, % at 9.4 µM; 360,000 compounds, 0.37% hits; AID 651800; TAMRA-labeled TCR probe fluorescence, biochemical; in the data active = inhibition above about 19%;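 also: recombinant mutant TCR 2C K166C tagged with TAMRA read by polarization; 0% = receptor in buffer alone and 100% = receptor with positive control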
rCAG binder = molecules binding r(CAG) RNA repeats; inhibition, % at 3 µM; AID 651821; r(CAG) RNA repeat, TO-PRO-1 dye displacement fluorescence; 370,000 compounds, 1.3% hits;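 active = inhibition above the plate cutoff, the mean of all test compounds on that plate plus 3 SD, cut at about 35% in these data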;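 also: 0% = DMSO alone and 100% = 100 µM mitoxantrone as full dye displacement; higher means more dye released from RNA so lower well fluorescence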
ABHD4 inh = ABHD4 (mouse) inhibition, primary FP screen; Q8VD66; purified mABHD4, FP-Rh probe fluorescence polarization; inhibition, % at 8.92 µM; 370,000 compounds, 0.54% hits; AID 720543;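 active = inhibition exceeding the mean over every tested compound plus 3 SD, cut at about 30% in these data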;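 also: 0% = plate median of compound wells and 100% = S159A mutant with DMSO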
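System: mouse ABHD4 enzyme, wild type / Medium: HEPES pH 7.0, NaCl, Pluronic buffer / Reagent: FP-Rh activity-based fluorescent probe / Control set: S159A mutant high control, sample median low control / Detection: fluorescence polarization with parallel and perpendicular emission, 525/598 nm / Schedule: 45 min + 60 min at 25 °C / Compound dosing: 8.92 µM, single dose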
SIAE primary = human SIAE inhibition, primary screen; SIAE FP-Rh probe binding, fluorescence polarization; inhibition, % at 9.66 µM; 370,000 compounds, 0.69% hits; AID 1053197;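 active = inhibition above a cutoff: mean of compounds within the control limits plus 3 SD of those, cut at about 17% in these data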;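 also: 0% = plate median of compound wells and 100% = probe without SIAE protein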
Target sequence (Q9HAT2 whole entry, looked up): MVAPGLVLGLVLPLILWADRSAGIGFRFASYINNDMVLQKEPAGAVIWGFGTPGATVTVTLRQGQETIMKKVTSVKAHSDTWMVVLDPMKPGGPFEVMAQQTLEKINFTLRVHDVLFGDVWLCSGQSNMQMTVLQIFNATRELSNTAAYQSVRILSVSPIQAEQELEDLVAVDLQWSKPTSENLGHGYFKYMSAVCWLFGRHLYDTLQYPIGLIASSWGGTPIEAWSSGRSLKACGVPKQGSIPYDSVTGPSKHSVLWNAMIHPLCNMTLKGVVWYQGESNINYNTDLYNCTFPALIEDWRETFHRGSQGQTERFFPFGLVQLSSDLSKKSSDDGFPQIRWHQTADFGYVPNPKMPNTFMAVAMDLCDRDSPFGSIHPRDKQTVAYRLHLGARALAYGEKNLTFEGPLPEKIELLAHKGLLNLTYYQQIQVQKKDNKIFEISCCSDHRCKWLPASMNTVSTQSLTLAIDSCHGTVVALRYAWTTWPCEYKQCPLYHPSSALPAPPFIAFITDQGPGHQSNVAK
HTRA1 inhibitor = HTRA1 (human) protease inhibition. inhibition, % at 5.96 µM. recombinant HTRA1, FP-rhodamine activity-based probe, fluorescence polarization. Q92743. AID 504803. 340,000 compounds, 0.5% hits; in the data active = inhibition above about 36%;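 also: 0% = enzyme with DMSO and 100% = wells lacking enzyme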
PRMT1 inh = PRMT1 (human) inhibition, primary screen; recombinant PRMT1, activity-based probe fluorescence polarization; inhibition, % at 2.79 µM; 370,000 compounds, 1.3% hits; AID 652257;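 active = inhibition above about 21% made by adding two undisclosed values, limit read from the data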
rCAG bind conf = r(CAG) RNA repeat binding, confirmation; shares compounds with rCAG binder; TO-PRO-1 dye displacement fluorescence; inhibition, % at 3 µM; 4,300 compounds, 70% hits;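 active = inhibition above a per-plate cutoff, the mean inhibition of sample wells plus 3 SD, cut at about 35% in these data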;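 also: loss of TO-PRO-1 fluorescence as compound displaces dye from 1x1 AA loop RNA; 0% = DMSO only wells and 100% = 100 µM mitoxantrone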
DNA CAG counter = counter-screen for rCAG RNA binders: DNA CAG dye complex inhibitors. d(CAG) DNA oligo TO-PRO-1 dye displacement, fluorescence. 4,300 compounds, 94% hits. shares compounds with rCAG binder. AID 652068. inhibition, % at 3 µM;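 active = inhibition above its plate's cutoff, the mean test-well inhibition plus 3 SD, cut at about 4.8% in these data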;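 also: 0% = DNA dye mix with DMSO and 100% = 100 µM mitoxantrone; hits displace the dye from DNA and so lower well fluorescence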
Numbers without * were called inactive; / = no result shown.

SMILES	TCR-CD3 inh	rCAG binder	ABHD4 inh	SIAE primary	HTRA1 inhibitor	PRMT1 inh	rCAG bind conf	DNA CAG counter
CCOc1ccc2nc(NC(=O)CSc3nc(-c4ccccc4)c(C#N)c(=O)[nH]3)sc2c1	-2	83*	-54	-17	-89	5	88*	69*
CCN1CCN(C(=S)Nc2cccc(C(F)(F)F)c2)CC1	3	-1	-3	3	-2	-1	/	/
Cc1cccc(-c2cccc3c4c([nH]c23)[C@@H]2C[C@H](N(C)C(=O)OCc3ccccc3)[C@H]([C@H](C)O)CN2CC4)c1	/	8	-1	-3	/	2	/	/
Cc1ccc2oc(-c3cccc(NC(=S)NC(=O)/C=C/c4ccco4)c3)nc2c1	-1	37*	-19	-8	-57	16	17	9.8*
O=C(C1CC1)N1CCc2cc(Br)c(S(=O)(=O)NCCCN3CCCCC3)cc21	/	5	1	0	/	1	/	/
CCOC(=O)CC[C@@]1(C(=O)OCC)C[C@@H](CC(=O)NCCCN2CCCC2=O)C(=O)N2CCCC=C21	/	0	0	5	/	5	/	/
Cc1ccc(C(=O)Nc2nnc(CC(=O)N/N=C/c3ccncc3)s2)cc1	11	14	-12	-12	-24	-1	/	/
Cc1cc(C)cc(N(CC(=O)Nc2ccc(C)cc2Cl)S(=O)(=O)c2c(C)[nH]c(=O)[nH]c2=O)c1	-2	40*	-11	-2	1	3	54*	17*
O=C1CC(c2ccco2)CC(O)=C1C=Nc1cc(Cl)ccc1O (stereo unspecified)	9	37*	25	7	21	12	17	6.0*
CCC(=O)c1ccc(OCC(=O)OCC(=O)Nc2ccc3c(c2)OCCO3)cc1	2	-1	1	0	3	0	/	/
CCOC(=O)[C@@]12CCC3=C1N(CCC3)C(=O)[C@H](CC(=O)NCc1ccc(C)o1)C2	/	0	2	5	/	-2	/	/
C=CCN1C(=O)/C(=C/c2ccc(OC(C)=O)c(OCC)c2[N+](=O)[O-])SC1=S	-36	80*	-27	1	14	10	42*	12*
Cc1ccc(-n2c(SCC(=O)Nc3ccc(N4CCOCC4)cc3)nc3ccccc3c2=O)cc1	-5	9	-5	2	0	1	/	/
O=C(O)C1Nc2c(C(=O)N3CCOCC3)cccc2C2C=CCC12 (stereo unspecified)	/	/	/	/	6	/	/	/
COc1ccc2cc(C=O)n(C)c2c1	-9	-3	6	2	-2	-1	/	/
COP(=O)(O)C(C)NC(=O)OCc1ccccc1 (stereo unspecified)	/	0	3	-4	/	-4	/	/
CC(=O)NC(C)c1cc(F)c2cccnc2c1O (stereo unspecified)	1	0	-2	-1	3	1	/	/
CCc1cccc(NC(=O)CSc2nnc(Cc3ccc(OC)cc3)c(=O)[nH]2)c1	-6	46*	-3	-5	-6	2	42*	9.3*
O=C(O)c1[nH]c2ccc(Br)cc2c1CCN1C(=O)c2cccc([N+](=O)[O-])c2C1=O	2	64*	-1	-7	-7	2	42*	13*
COc1ccc2ccccc2c1C=Nn1c(-c2cc(-c3ccccc3)n[nH]2)n[nH]c1=S	/	70*	6	3	/	11	58*	27*
CCn1c(CSc2ncn[nH]2)nc2cc(C(=O)O)ccc21	8	-2	2	7	10	-3	/	/
CC(/C=C1\SC(=S)N(CCCC(=O)Nc2ccc(C(=O)O)cc2)C1=O)=C\c1ccccc1	10	74*	-115	-71	-100	-2	85*	53*
COC(=O)c1sc(N2C(=O)C(=O)/C(=C(/O)c3ccccc3)C2c2ccco2)nc1C (stereo unspecified)	2	37*	-3	0	-3	3	31	6.3*
